Assay outcomes: PubChem, several laboratories
This is a sample that favours compounds with a hit; in the whole collection about 3.8% have one here.
Beta apoptosis = beta cell apoptosis inhibition; INS-1E cytokine-induced death, ATP luminescence, 48 h; percent of positive-control rescue, neutral wells zero; hit rate 0.8% among 300,000; protection from apoptosis, % (no concentration beside the values);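 active = Every replicate reaches about 75%, or at least half do and their mean reaches it too, limit read from the data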;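 also: higher means more ATP so stronger rescue from cytokine killing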
ANO1 block = inhibitors of mouse TMEM16A calcium-activated chloride channel; normalized B-score (activity score, 25-100; higher = stronger inhibition) at 10 µM; AID 588511; hit rate 1.2% among 310,000; HEK293 TMEM16A/YFP iodide influx fluorescence, ionomycin;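 active = ratio plate-corrected score three or more library SD toward inhibition, starting fluorescence score within five deviations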;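 also: score derived from kinetic fluorescence span divided by baseline fluorescence per well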
MC4R antag cAMP = blocks human MC4R cAMP signaling | hit rate 0.48% among 360,000 | inhibition, % at 6.5 µM | MC4R-expressing cells, MTII-stimulated cAMP, LANCE TR-FRET;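 active = inhibition above its plate's cutoff, the mean of tested wells on that plate plus 3 SD, cut at about 29% in these data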
Target sequence (P32245 whole entry, looked up): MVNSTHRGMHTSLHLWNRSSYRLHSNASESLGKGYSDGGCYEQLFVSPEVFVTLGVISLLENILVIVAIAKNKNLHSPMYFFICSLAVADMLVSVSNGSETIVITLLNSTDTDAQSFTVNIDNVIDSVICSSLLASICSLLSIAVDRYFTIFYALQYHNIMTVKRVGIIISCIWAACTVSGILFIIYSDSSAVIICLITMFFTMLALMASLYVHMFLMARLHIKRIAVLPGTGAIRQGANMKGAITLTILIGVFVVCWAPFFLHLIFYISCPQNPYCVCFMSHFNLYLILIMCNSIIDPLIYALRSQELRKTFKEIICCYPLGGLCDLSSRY
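material = U2OS cells stably expressing human melanocortin 4 receptor (MC4R) | also added = Melanotan II challenge | dosing = single nominal compound dose of 6.5 µM | detection = TR-FRET with Eu-cAMP and labeled anti-cAMP, 671 nm | replication = singlicate | timing = compound 30 min, challenge 1 h, detection 1 h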
TMEM16A act = activates or potentiates the mouse TMEM16A chloride channel; Q8BHY3; HEK293 TMEM16A/YFP-H148Q/I152L, iodide quench fluorescence; stronger effect = lower value; B-score at 10 µM; hit rate 0.3% among 340,000;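 active = fluorescence-ratio B-score plate-corrected deviation score at least 3 library SD below zero, with starting fluorescence score within 5 deviations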;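 also: channel opened by trigger with iodide after compound preincubation; score built on the fluorescence ratio of max minus min over baseline; more negative score means more quench and so TMEM16A activation or potentiation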
MC4R barr agon = activates human MC4R beta-arrestin recruitment. P32245. U2OS MC4R beta-arrestin complementation, luminescence; percent of melanotan II response, DMSO zero. activation, % at 8.9 µM. hit rate 0.98% among 360,000;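 active = activation above a per-plate cutoff, the mean activation of sample wells on that plate plus 3 SD, cut at about 8% in these data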
CSC inhib = cancer stem cell inhibition; cancer stem cell-like cells viability, luminescence; inhibition, % at 7.5 µM; hit rate 1.1% among 300,000; in the data active = inhibition above about 75%; tested in HMLE shEcad cells
MC4R barr ag = human MC4R beta-arrestin agonism confirmation | AID 602192 | U2OS MC4R beta-arrestin recruitment, luminescence; scaled DMSO 0%, Melanotan II 100% | activation, % at 8.9 µM | shares compounds with MC4R barr agon | hit rate 31% among 2,400;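 active = mean activation across replicates above the hit cutoff set in the earlier primary screen, cut at about 8% in these data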
MOR DOR agonist = OPRM1-OPRD1 heterodimer agonism counter-screen | shares compounds with MC4R barr agon | U2OS PathHunter beta-arrestin, beta-gal luminescence; percent of deltorphin B response, DMSO zero | activation, % at 9.2 µM | hit rate 5.8% among 2,400;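 active = mean activation across replicates exceeds the hit threshold derived in the earlier primary screen, cut at about 18% in these data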
Large screens that a line does not name were inactive (follow-up assays come after a bar, where shown).

CCCNC(=O)C1(C)CCCN(Cc2cccs2)C1 (centres undefined)	none (no result: Beta apoptosis, ANO1 block, TMEM16A act, CSC inhib)
CCOC(=O)Cc1csc(N/N=C/c2cccc([N+](=O)[O-])c2)n1	MC4R barr agon 14 | MC4R barr ag inactive | MOR DOR agonist inactive
CCCCCCOc1ccc(/C(C)=N/NC2=NCCN2)cc1	MC4R barr agon 11, CSC inhib 100 | MC4R barr ag 29 | MOR DOR agonist inactive
COc1ccc(C(=O)NNC(=O)Cc2ccc(-c3ccccc3)cc2)cc1OC	none
CCOC(=O)CC(=O)CSc1nc(-c2ccc3c(c2)OCO3)cc(C(F)(F)F)c1C#N	MC4R barr agon 25 | MC4R barr ag 8.9 | MOR DOR agonist inactive
NC1=NC(=O)/C(=C/c2cn(Cc3ccccc3)c3ccccc23)S1	MC4R barr agon 11 | MC4R barr ag inactive | MOR DOR agonist inactive
Cc1ccc(C(=O)Nc2ccc(N3CCOCC3)c3nonc23)cc1[N+](=O)[O-]	MC4R barr agon 11 (no result: CSC inhib) | MC4R barr ag inactive | MOR DOR agonist inactive
O=C(NCCNC(=O)c1cc(OCC(F)(F)F)ccc1OCC(F)(F)F)Nc1cccc(C(F)(F)F)c1	none
Fc1ccc(-n2nnnc2-c2cnc(-c3cccs3)nc2C(F)(F)F)cc1	MC4R barr agon 11 | MC4R barr ag inactive | MOR DOR agonist inactive
Cn1c(=O)c2cc(NC(=O)CCc3cccc(Cl)c3)ccc2n1Cc1cccc(C(F)(F)F)c1	MC4R barr agon 14 (no result: Beta apoptosis, ANO1 block, TMEM16A act, CSC inhib) | MC4R barr ag inactive | MOR DOR agonist inactive
C/C(=N\NC(=O)COc1cccc2ccccc12)c1cccs1	MC4R barr agon 17 | MC4R barr ag 17 | MOR DOR agonist inactive
N#C/C(=C\c1cccc([N+](=O)[O-])c1)c1nnc2n1CCCCC2	none
Cc1nc(NC(=O)COc2ccccc2)sc1C(=O)Nc1cccc(Cl)c1	none
O=C(COc1cccc2ccccc12)N/N=C/C=C/c1ccccc1	MC4R barr agon 9.7 | MC4R barr ag inactive | MOR DOR agonist inactive
COc1ccc(S(=O)(=O)N2CCN(C(=O)CSC(=S)N3CCCC3)CC2)cc1	none (no result: ANO1 block)
COc1ccc(N2CCN(S(=O)(=O)CCNC(=O)COc3ccccc3C)CC2)cc1	none (no result: Beta apoptosis)
O=S(=O)(Cc1ccccc1)NCc1cccnc1	none (no result: CSC inhib)
O=C(CSc1nnc(-c2ccncc2)n1Cc1ccco1)Nc1ccccc1Cl	none (no result: TMEM16A act)
O=C(COC(=O)CCNS(=O)(=O)c1ccc(Cl)cc1)Nc1ccccc1OC(F)F	none (no result: Beta apoptosis, ANO1 block, CSC inhib)
Nc1nonc1-n1nnc(C(=O)N/N=C/c2ccc(OCc3ccccc3)cc2)c1CNc1ccccc1	MC4R barr agon 25 | MC4R barr ag inactive | MOR DOR agonist inactive
COc1ccc(C(=O)COC(=O)c2sc(C)nc2C)cc1F	none (no result: ANO1 block)
CCOC(=O)Nc1cc2c(cc1[N+](=O)[O-])-c1ccccc1C2=O	none (no result: Beta apoptosis, ANO1 block, CSC inhib)
COc1ccc(NC(=O)Nc2nnc(-c3ccccc3SCc3ccccc3)s2)cc1	MC4R barr agon 18 | MC4R barr ag 17 | MOR DOR agonist inactive
Cc1ccc(N(CC(=O)NC(C)c2ccccc2)S(=O)(=O)c2cccs2)cc1 (centres undefined)	MC4R barr agon 17 | MC4R barr ag inactive | MOR DOR agonist inactive
COc1ccc(CNC(=O)CN(C(=O)c2snc(C(N)=O)c2N)c2ccc(F)cc2)cc1	none
CC(C)Oc1cc(NC(=O)CS(=O)CC(=O)N(C)C)c(Cl)cc1Cl (centres undefined)	none
COCCCN1C(=O)C(=O)/C(=C(/O)c2ccc(S(=O)(=O)N3CCOCC3)cc2)C1c1cccc(Cl)c1 (centres undefined)	none (no result: Beta apoptosis)
CCOC(=O)c1c(CSC(=N)N)n(-c2ccc(C)cc2)c2cc(Br)c(OC(C)=O)cc12	ANO1 block 100, MC4R barr agon 29, CSC inhib 114 | MC4R barr ag 14 | MOR DOR agonist 51
Cc1ccc(NC(=O)CCNS(=O)(=O)c2ccccc2F)cc1S(=O)(=O)N1CCOCC1	none
COc1ccc(OCC(=O)Nc2cc3oc4ccccc4c3cc2OC)cc1	MC4R barr agon 38 | MC4R barr ag 12 | MOR DOR agonist inactive
O=C(O)c1cccc(NC2=C(Cl)C(=O)c3ccccc3C2=O)c1	none (no result: Beta apoptosis, ANO1 block, CSC inhib)
Cc1ccc(/C=C2\SC(=S)N(CCC(=O)NNC(=O)c3ccccc3O)C2=O)cc1	none (no result: Beta apoptosis)
CC1CCCCN1C(=O)Cn1c(=O)oc2cc(S(=O)(=O)N3CCCC3)ccc21 (centres undefined)	none
COc1ccccc1C(=O)NC(=S)Nc1ccc(NC(=O)c2ccco2)cc1	MC4R barr agon 11 | MC4R barr ag inactive | MOR DOR agonist inactive
CCN1CCN(c2cc(N3CCc4ccccc4C3)c(F)cc2[N+](=O)[O-])CC1	MC4R barr agon 15 | MC4R barr ag 14 | MOR DOR agonist inactive
CN1CCC2(CC1)N=C(c1ccc(F)cc1)C(=S)N2C(=O)c1ccc(C(C)(C)C)cc1	MC4R barr agon 11 | MC4R barr ag inactive | MOR DOR agonist inactive
C=CCn1c(SCc2ccc(C(=O)O)cc2)nc2sc(C)c(C)c2c1=O	none
Cc1cc(-c2ccc(S(=O)(=O)N(C)Cc3ccccc3)cc2)on1	MC4R barr agon 25 | MC4R barr ag inactive | MOR DOR agonist inactive
O=C(COc1ccccc1C(=O)O)Nc1ccc(SC(F)F)cc1	none (no result: CSC inhib)
Cn1nc(-c2ccccc2)cc1NC(=O)c1ccccc1	none
CC(C)(C)c1ccc2c(c1)OC(C(=O)N/N=C\c1ccc[nH]1)CO2 (centres undefined)	MC4R barr agon 11.3, CSC inhib 118.6 | MC4R barr ag inactive | MOR DOR agonist inactive
CC(=O)Nc1ccc(S(=O)(=O)NCCC(=O)NNC(=O)c2ccccc2O)cc1	none (no result: ANO1 block, CSC inhib)
COc1ccc(NC(=O)c2cc3c(=O)n(C)c4ccccc4c3n2C)cc1OC	none
O=c1c2ccccc2cnn1Cc1ccc(Cl)c(Cl)c1	none
Cc1ccc(/C=C2\SC(=S)N(CCC(=O)NNS(=O)(=O)c3ccccc3)C2=O)cc1	MC4R barr agon 47 | MC4R barr ag inactive | MOR DOR agonist inactive
CCCCCCn1c(=O)n2n(c1=O)[C@@H]1CN(S(=O)(=O)c3ccc(C)cc3)C[C@]1(O)[C@@H](OC(=O)NCc1ccccc1)C2	MC4R barr agon 10.1 (no result: Beta apoptosis, ANO1 block, TMEM16A act, CSC inhib) | MC4R barr ag 8.5 | MOR DOR agonist inactive
COc1cc(SC)ccc1C(=O)Nc1ccc2ncccc2c1	none
O=C(CCCN1C(=O)C2CC=CCC2C1=O)Nc1ccccc1F (centres undefined)	none
Cc1cc(NC(=O)CCN2C(=O)/C(=C/c3ccccc3Cl)SC2=S)no1	MC4R barr agon 16 | MC4R barr ag inactive | MOR DOR agonist inactive
